These compounds were tested on Cavia porcellus (assay: Antihistaminic activity against Dunkin-Hartley guinea pig assessed as protection against histamine-induced bronchospasm at 10 mg/kg, po).

Compound | Activity [%]
CN(C)CCC(c1ccc(Cl)cc1)c1ccccn1.O=C(O)/C=C\C(=O)O (centres undefined) [CHLORPHENIRAMINE MALEATE] | 71

What follows are compounds tested on Mus musculus (assay: Sedative-hypnotic activity in Swiss Albino mouse assessed as CNS depression at 5 mg/kg, po after 3 hrs).
Assay type: functional
Summary of the method: (§1)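 The basal motor activity score was recorded first. Compound was then given orally in 1% CMC, and scores were taken at 1, 2 and 3 h post-dose. % reduction in motor activity = [(A−B)/A]×100, with A the basal score and B the post-treatment score. Significance was tested by Student's t-test.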

Compound | Activity [%]
Cc1ccccc1-n1c(=O)c2ccccc2n2c(N3CCCC3)nnc12 | 7
Cc1ccccc1-n1c(=O)c2ccccc2n2c(CCl)nnc12 | 4
Cc1ccccc1-n1c(=O)c2ccccc2n2c(C)nnc12 | 8
CCc1nnc2n(-c3ccccc3C)c(=O)c3ccccc3n12 | 9
CCCc1nnc2n(-c3ccccc3C)c(=O)c3ccccc3n12 | 8
Cc1ccccc1-n1c(=O)c2ccccc2n2c(N3CCOCC3)nnc12 | 10
Cc1ccccc1-n1c(=O)c2ccccc2n2c(CN3CCNCC3)nnc12 | 9
Cc1ccccc1-n1c(=O)c2ccccc2n2c(CN3CCN(C)CC3)nnc12 | 10
Cc1ccccc1-n1c(=O)c2ccccc2n2c(CN3CCCCC3)nnc12 | 9
Cc1ccccc1-n1c(=O)c2ccccc2n2cnnc12 | 5
CN(C)CCC(c1ccc(Cl)cc1)c1ccccn1.O=C(O)/C=C\C(=O)O (centres undefined) [CHLORPHENIRAMINE MALEATE] | 22

Each compound was assayed on Cavia porcellus (assay: Antihistaminic activity against Dunkin-Hartley guinea pig assessed as protection against histamine-induced bronchospasm at 10 mg/kg, po).
Assay type: functional
Summary of the method: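 Male Dunkin Hartley guinea pigs (250–300 g), fasted 12 h, six per group. Dosed orally in 1% CMC, then challenged with histamine aerosol (0.2% aqueous histamine acid chloride) sprayed from a pocket nebulizer into a closed cage. Preconvulsion onset time was recorded, and animals stable beyond 6 min counted as protected. Mean preconvulsion time vs control expressed as % protection.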

Compound | Activity [%]
Cc1ccccc1-n1c(=O)c2ccccc2n2c(N3CCCC3)nnc12 | 68.81
Cc1ccccc1-n1c(=O)c2ccccc2n2c(CCl)nnc12 | 68.56
Cc1ccccc1-n1c(=O)c2ccccc2n2c(C)nnc12 | 72.45
CCc1nnc2n(-c3ccccc3C)c(=O)c3ccccc3n12 | 70.78
CCCc1nnc2n(-c3ccccc3C)c(=O)c3ccccc3n12 | 69.47
Cc1ccccc1-n1c(=O)c2ccccc2n2c(N3CCOCC3)nnc12 | 70.33
Cc1ccccc1-n1c(=O)c2ccccc2n2c(CN3CCNCC3)nnc12 | 70.7
Cc1ccccc1-n1c(=O)c2ccccc2n2c(CN3CCN(C)CC3)nnc12 | 72.05
Cc1ccccc1-n1c(=O)c2ccccc2n2c(CN3CCCCC3)nnc12 | 69.47
Cc1ccccc1-n1c(=O)c2ccccc2n2cnnc12 | 69.87

These compounds were tested on Mus musculus (assay: Sedative-hypnotic activity in Swiss Albino mouse assessed as CNS depression at 5 mg/kg, po after 1 hr).
Assay type: functional
Summary of the method: as §1

Compound | Activity [%]
Cc1ccccc1-n1c(=O)c2ccccc2n2c(N3CCCC3)nnc12 | 10
Cc1ccccc1-n1c(=O)c2ccccc2n2c(CCl)nnc12 | 8
Cc1ccccc1-n1c(=O)c2ccccc2n2c(C)nnc12 | 11
CCc1nnc2n(-c3ccccc3C)c(=O)c3ccccc3n12 | 13
CCCc1nnc2n(-c3ccccc3C)c(=O)c3ccccc3n12 | 13
Cc1ccccc1-n1c(=O)c2ccccc2n2c(N3CCOCC3)nnc12 | 10
Cc1ccccc1-n1c(=O)c2ccccc2n2c(CN3CCNCC3)nnc12 | 12
Cc1ccccc1-n1c(=O)c2ccccc2n2c(CN3CCN(C)CC3)nnc12 | 12
Cc1ccccc1-n1c(=O)c2ccccc2n2c(CN3CCCCC3)nnc12 | 13
Cc1ccccc1-n1c(=O)c2ccccc2n2cnnc12 | 9
CN(C)CCC(c1ccc(Cl)cc1)c1ccccn1.O=C(O)/C=C\C(=O)O (centres undefined) [CHLORPHENIRAMINE MALEATE] | 37

What follows are compounds tested on Mus musculus (assay: Sedative-hypnotic activity in Swiss Albino mouse assessed as CNS depression at 5 mg/kg, po after 2 hrs).
Assay type: functional
Summary of the method: as §1

Compound | Activity [%]
Cc1ccccc1-n1c(=O)c2ccccc2n2c(N3CCCC3)nnc12 | 14
Cc1ccccc1-n1c(=O)c2ccccc2n2c(CCl)nnc12 | 13
Cc1ccccc1-n1c(=O)c2ccccc2n2c(C)nnc12 | 14
CCc1nnc2n(-c3ccccc3C)c(=O)c3ccccc3n12 | 14
CCCc1nnc2n(-c3ccccc3C)c(=O)c3ccccc3n12 | 17
Cc1ccccc1-n1c(=O)c2ccccc2n2c(N3CCOCC3)nnc12 | 15
Cc1ccccc1-n1c(=O)c2ccccc2n2c(CN3CCNCC3)nnc12 | 13
Cc1ccccc1-n1c(=O)c2ccccc2n2c(CN3CCN(C)CC3)nnc12 | 18
Cc1ccccc1-n1c(=O)c2ccccc2n2c(CN3CCCCC3)nnc12 | 16
Cc1ccccc1-n1c(=O)c2ccccc2n2cnnc12 | 11
CN(C)CCC(c1ccc(Cl)cc1)c1ccccn1.O=C(O)/C=C\C(=O)O (centres undefined) [CHLORPHENIRAMINE MALEATE] | 32
